The text below walks through data of the array DNA melting data of Ke et al. (doi:10.1101/2024.01.08.574731).

Data set [1] can be described thus: folding enthalpy; higher = less favourable; fluorescence melt of hairpins on a sequencing array, two-state fit. Conditions: sodium 0.088 M. The procedure, abridged:
(§1)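 To match UV melts, fitted temperatures were raised by 9.35 °C. These fits were bootstrapped two-state models that gave melting temperature and folding enthalpy, combined by inverse variance over four replicates. The input was normalised Cy3 fluorescence of library hairpins with annealed Cy3 and quencher oligos on a sequenced MiSeq flow cell, imaged in 50 mM Na-HEPES pH 8.0, 25 mM NaCl in 2.5 °C steps up to 60 °C.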

Data set [2] is described as follows: melting temperature; fluorescence melt of hairpins on a sequencing array, two-state fit, raised by 9.35 °C to match UV melts. Particulars: sodium 0.088 M. The procedure, abridged: as §1

GCTTTCGAAAGAACTAGC ((((((....)))..))): the folding enthalpy in data set [1] is -12.3 kcal/mol. Further, the Tm in data set [2] is 25.4 °C.
In the same order, the values of GCGGGGCGAAAGCGTCGC (((..((....))..))) are -36 kcal/mol and 67.8 °C.
In the same order, the values of GATCCGGCTACGGATC ((((((....)))))) are -40.2 kcal/mol and 67.8 °C.
In the same order, the values of GAGTGCGGAAACGTGCTC (((..((....))..))) are -38 kcal/mol and 49.5 °C.
Consider GATCTAGAGTTAGATC ((((((....)))))), for which the folding enthalpy in data set [1] was -24 kcal/mol. Moreover, the Tm in data set [2] is 37.7 °C.
On to GATCTCACGGGAGATC ((((((....)))))), for which the folding enthalpy in data set [1] was -39.3 kcal/mol. The Tm in data set [2] was 51.7 °C.
As to GTTTGCACGAAAGTGAAC (((..(((....)))))), the folding enthalpy in data set [1] was -13.9 kcal/mol. In addition, the Tm in data set [2] is 31.2 °C.
In the same order, the values of GGACCCGGAAACAGGCCC ((.((.(....).)).)) are -16.9 kcal/mol and 29 °C.
Regarding GATCCTTTTTAGGATC ((((((....)))))), the folding enthalpy in data set [1] was -34.7 kcal/mol. Further, the Tm in data set [2] was found to be 53.9 °C.
In the same order, the values of GTGGAAGGAAACTCCCAC ((((.((....)).)))) are -36.2 kcal/mol and 38.6 °C.
In the same order, the values of GTTGATGGAAACACCAAC ((((.((....)).)))) are -30.2 kcal/mol and 37 °C.
Take GCAGTAGGAAACTACTGC (((((((....))))))): the folding enthalpy in data set [1] was -54 kcal/mol. The Tm in data set [2] came to 64.6 °C.
In the same order, the values of GTCGTCGAAAGACAGGAC ((((((....)))..))) are -18.3 kcal/mol and 41 °C.
As for GGTTACGGAAACGTAGCC ((.((((....)))).)), the folding enthalpy in data set [1] was -28.6 kcal/mol. Moreover, in data set [2], the Tm amounted to 51.7 °C.
For the sequence CGTACGGAAACGTCACG ((((((....))).))), the folding enthalpy in data set [1] is -22.6 kcal/mol. The Tm in data set [2] came to 38.4 °C.
In the case of GCGACTAGTCGC ((((....)))), the folding enthalpy in data set [1] is -28.9 kcal/mol. The Tm in data set [2] was 65.2 °C.
GGTCAAGGAAACTTGATC (.(((((....))))).): the folding enthalpy in data set [1] was -34.1 kcal/mol. Also, the Tm in data set [2] stood at 42.1 °C.
Take GATCCGCGAAAGCGAATC (((.(((....))).))): the folding enthalpy in data set [1] was -20.2 kcal/mol. The Tm in data set [2] stood at 49.2 °C.
In the same order, the values of GATCGAATTTCGATC ((((((...)))))) are -46.1 kcal/mol and 51.5 °C.
Take GCAAGACGAAAGTCTGC (((.(((....)))))): the folding enthalpy in data set [1] is -26.7 kcal/mol. Moreover, the Tm in data set [2] was 57.7 °C.
In the same order, the values of GGACGGTCGAAAGACTCC (((..(((....)))))) are -12.2 kcal/mol and 29.5 °C.
Take GATGCAGGAAACTGCATC (((((((....))))))): the folding enthalpy in data set [1] is -43.6 kcal/mol. Besides, the Tm in data set [2] came to 64.7 °C.
GAAGCCGAAAGGCCTTTC ((((((....)))..))): the folding enthalpy in data set [1] is -9.88 kcal/mol. Further, in data set [2], the Tm was determined as 35.9 °C.
For the sequence GATTCCCCGAAAGGGATC (((..(((....)))))), in data set [1], the folding enthalpy is -12.2 kcal/mol. In addition, in data set [2], the Tm stood at 29.2 °C.
Consider GGGGGTGGAAACGCTCCC (((.(.(....).).))), for which, in data set [1], the folding enthalpy was -25.9 kcal/mol. In addition, the Tm in data set [2] is 47.1 °C.
For the sequence GCGGAGTCCCGC ((((....)))), the folding enthalpy in data set [1] is -21.1 kcal/mol. Moreover, the Tm in data set [2] was found to be 55.7 °C.
Turning to GAGGTCGGAAACAACCTC (((((.(....).))))), the folding enthalpy in data set [1] is -28.8 kcal/mol. In addition, in data set [2], the Tm is 41.2 °C.
In the same order, the values of GTGCCTGGAAACAGGTAC ((.((((....)))).)) are -32.7 kcal/mol and 53.6 °C.
In the same order, the values of GCAAATCGAAAGATGTGC (((.(((....))).))) are -28.3 kcal/mol and 48.8 °C.
In the same order, the values of GCCCGGCGAAAGCGAGGC (((..((....))..))) are -16.6 kcal/mol and 58.9 °C.
Regarding GCTGTAGGAAACCACAGC (((((.(....).))))), in data set [1], the folding enthalpy was -36.3 kcal/mol. Besides, in data set [2], the Tm came to 47.5 °C.
With GCACTGCGAAAGCAAAGC ((..(((....)))..)), the folding enthalpy in data set [1] is -13.2 kcal/mol. For the same sequence, the Tm in data set [2] was 37.1 °C.
In the case of GATCAGGCTGCTGATC ((((((....)))))), the folding enthalpy in data set [1] was -46.2 kcal/mol. In data set [2], the Tm came to 50.4 °C.
On to GGCAACCGAAAGGTCGCC (((.(((....))).))), for which the folding enthalpy in data set [1] was -37.3 kcal/mol. Moreover, the Tm in data set [2] came out at 58.9 °C.
Regarding GGGTTGGGAAACCAACTC (.(((((....))))).), the folding enthalpy in data set [1] is -21.9 kcal/mol. Also, the Tm in data set [2] is 49.7 °C.
In the same order, the values of GGTGGCGAAAGCCACACC ((((((....)))..))) are -6.43 kcal/mol and 60 °C.
In the same order, the values of GATCTCGCGCGAGATC ((((((....)))))) are -48.4 kcal/mol and 62.5 °C.
In the same order, the values of GCGACCTTCGC ((((...)))) are -25.4 kcal/mol and 48.2 °C.
For the sequence GGAAACTCGAAAGAGTCC (((..(((....)))))), in data set [1], the folding enthalpy is -14.3 kcal/mol. Further, the Tm in data set [2] is 33.8 °C.
In the same order, the values of GATCTGAATCAGATC ((((((...)))))) are -34 kcal/mol and 44.7 °C.
In the case of GTCTCCGAAAGGAAGAC ((((((....))).))), in data set [1], the folding enthalpy was -27.2 kcal/mol. The Tm in data set [2] came out at 52.1 °C.
In the same order, the values of GTCCTCGAAAGAGTGGAC ((((((....)))..))) are -23.6 kcal/mol and 41.6 °C.
In the same order, the values of GCTCGCGAAAGCGTTAGC ((((((....)))..))) are -14.1 kcal/mol and 45.9 °C.
In the same order, the values of GTGCATGGAAACGTGCAC (((((.(....).))))) are -47 kcal/mol and 55.8 °C.
In the case of GCGGAGCGAAAGCCTCGC (((..((....))..))), the folding enthalpy in data set [1] was -13.8 kcal/mol. Further, in data set [2], the Tm turned out to be 50.5 °C.
For the sequence GCAGCGCGAAAGCGTGGC ((..(((....)))..)), in data set [1], the folding enthalpy is -23.1 kcal/mol. The Tm in data set [2] was 64.2 °C.
In the same order, the values of GCAATTGGAAACAATCGC ((.((((....)))).)) are -27.4 kcal/mol and 38.8 °C.
Consider GGAGTCGGAAACGATTCC (((.(((....))).))), for which, in data set [1], the folding enthalpy was -30.1 kcal/mol. Also, the Tm in data set [2] came to 50.3 °C.
In the same order, the values of GTTGCAGGAAACTGTGAC ((..(((....)))..)) are -29.9 kcal/mol and 37.9 °C.
In the same order, the values of GCCCTCGAAAGAGCGGGC ((((((....)))..))) are -29.2 kcal/mol and 50.1 °C.
On to GCATTAGGAAACTAACGC ((.((((....)))).)), for which, in data set [1], the folding enthalpy was -22.6 kcal/mol. Further, the Tm in data set [2] is 31.7 °C.
As for GATCCCCACGGGGATC ((((((....)))))), the folding enthalpy in data set [1] was -36.2 kcal/mol. Also, in data set [2], the Tm amounted to 66.4 °C.
Turning to GGTCGAGCGAAAGCTACC (((..(((....)))))), the folding enthalpy in data set [1] was -11.9 kcal/mol. Moreover, in data set [2], the Tm came to 33.3 °C.
Turning to GTACTAGCGAAAGCTTAC (((..(((....)))))), the folding enthalpy in data set [1] is -9.73 kcal/mol. In data set [2], the Tm was determined as 28.2 °C.
As for GGTGCCCGAAAGGGACC (((.(((....)))))), the folding enthalpy in data set [1] is -21.5 kcal/mol. In data set [2], the Tm amounted to 58.1 °C.
In the same order, the values of GATCCAGCATTGGATC ((((((....)))))) are -44.4 kcal/mol and 56 °C.
In the same order, the values of GAGTTCGGAAACGAGCTC (((.(((....))).))) are -31.3 kcal/mol and 51.7 °C.
In the same order, the values of GCGAGACTTCGC ((((....)))) are -10.4 kcal/mol and 56.6 °C.
With GTCCGCGAAAGCGTCGAC ((((((....)))..))), the folding enthalpy in data set [1] is -13.3 kcal/mol. Also, the Tm in data set [2] was 37.2 °C.
In the same order, the values of CGTTCGGAAACGATTACG ((((((....)))..))) are -18.1 kcal/mol and 35.7 °C.
In the same order, the values of GATCGAGCGCTCGATC ((((((....)))))) are -44 kcal/mol and 62.2 °C.
On to GCACTGGGAAACCAGCAC (..((((....))))..), for which the folding enthalpy in data set [1] was -10.1 kcal/mol. For the same sequence, the Tm in data set [2] amounted to 27.3 °C.
On to GATCCCGGTTGGGATC ((((((....)))))), for which the folding enthalpy in data set [1] was -32.4 kcal/mol. Further, the Tm in data set [2] came out at 65.2 °C.
In the same order, the values of GAATCCCGAAAGGGTTC (((.(((....)))))) are -17.9 kcal/mol and 48.1 °C.
In the same order, the values of GCAGTGGGAAACTACTGC (((((.(....).))))) are -37.9 kcal/mol and 54.2 °C.
In the same order, the values of GTCCGCCGAAAGGCGAC (((.(((....)))))) are -9.54 kcal/mol and 52.5 °C.
As for GGTTTCGAAAGAAGCACC ((((((....)))..))), the folding enthalpy in data set [1] was -16.5 kcal/mol. In data set [2], the Tm is 28.6 °C.
Consider GCAGAAGCGAAAGCTTGC (((..(((....)))))), for which the folding enthalpy in data set [1] is -16.2 kcal/mol. Besides, the Tm in data set [2] amounted to 47.2 °C.
In the same order, the values of GGACGGCGAAAGCCTCC (((.(((....)))))) are -16.4 kcal/mol and 53.5 °C.
Take GGTATCGGAAACGGTATC (.((.((....)).)).): the folding enthalpy in data set [1] is -26.1 kcal/mol. Also, the Tm in data set [2] stood at 30.9 °C.
Consider GCTCTGCGAAAGCTAAGC (((..((....))..))), for which, in data set [1], the folding enthalpy is -13.4 kcal/mol. In addition, in data set [2], the Tm was 37.9 °C.
GATCCCGGTCGGGATC ((((((....)))))): the folding enthalpy in data set [1] is -35.5 kcal/mol. Also, the Tm in data set [2] was 66.1 °C.
In the same order, the values of GCTGTCGAAAGACCTAGC ((((((....)))..))) are -15.7 kcal/mol and 36.5 °C.
In the case of GATCCCCGAAAGGGAATC (((.(((....))).))), the folding enthalpy in data set [1] is -21.8 kcal/mol. Also, the Tm in data set [2] amounted to 44.9 °C.
